{"source": "ChEMBL document CHEMBL3526062", "about": "“Role of human UDP-glucuronosyltransferases in the biotransformation of the triazoloacridinone and imidazoacridinone antitumor agents C-1305 and C-1311: highly selective substrates for UGT1A10” (Drug Metab Dispos, 2012)", "molecules": {"B1": {"name": "UDP-glucuronosyltransferase 1A1 (Homo sapiens) (protein)", "chain": "MAVESQGGRPLVLGLLLCVLGPVVSHAGKILLIPVDGSHWLSMLGAIQQLQQRGHEIVVLAPDASLYIRDGAFYTLKTYPVPFQREDVKESFVSLGHNVFENDSFLQRVIKTYKKIKKDSAMLLSGCSHLLHNKELMASLAESSFDVMLTDPFLPCSPIVAQYLSLPTVFFLHALPCSLEFEATQCPNPFSYVPRPLSSHSDHMTFLQRVKNMLIAFSQNFLCDVVYSPYATLASEFLQREVTVQDLLSSASVWLFRSDFVKDYPRPIMPNMVFVGGINCLHQNPLSQEFEAYINASGEHGIVVFSLGSMVSEIPEKKAMAIADALGKIPQTVLWRYTGTRPSNLANNTILVKWLPQNDLLGHPMTRAFITHAGSHGVYESICNGVPMVMMPLFGDQMDNAKRMETKGAGVTLNVLEMTSEDLENALKAVINDKSYKENIMRLSSLHKDRPVEPLDLAVFWVEFVMRHKGAPHLRPAAHDLTWYQYHSLDVIGFLLAVVLTVAFITFKCCAYGYRKCLGKKGRVKKAHKSKTH"}, "B2": {"name": "UDP-glucuronosyltransferase 1A7 (Homo sapiens) (protein)", "chain": "MARAGWTGLLPLYVCLLLTCGFAKAGKLLVVPMDGSHWFTMQSVVEKLILRGHEVVVVMPEVSWQLGRSLNCTVKTYSTSYTLEDQDREFMVFADARWTAPLRSAFSLLTSSSNGIFDLFFSNCRSLFNDRKLVEYLKESCFDAVFLDPFDACGLIVAKYFSLPSVVFARGIFCHYLEEGAQCPAPLSYVPRLLLGFSDAMTFKERVWNHIMHLEEHLFCPYFFKNVLEIASEILQTPVTAYDLYSHTSIWLLRTDFVLEYPKPVMPNMIFIGGINCHQGKPVPMEFEAYINASGEHGIVVFSLGSMVSEIPEKKAMAIADALGKIPQTVLWRYTGTRPSNLANNTILVKWLPQNDLLGHPMTRAFITHAGSHGVYESICNGVPMVMMPLFGDQMDNAKRMETKGAGVTLNVLEMTSEDLENALKAVINDKSYKENIMRLSSLHKDRPVEPLDLAVFWVEFVMRHKGAPHLRPAAHDLTWYQYHSLDVIGFLLAVVLTVAFITFKCCAYGYRKCLGKKGRVKKAHKSKTH"}, "B3": {"name": "UDP-glucuronosyltransferase 1A9 (Homo sapiens) (protein)", "chain": "MACTGWTSPLPLCVCLLLTCGFAEAGKLLVVPMDGSHWFTMRSVVEKLILRGHEVVVVMPEVSWQLGRSLNCTVKTYSTSYTLEDLDREFKAFAHAQWKAQVRSIYSLLMGSYNDIFDLFFSNCRSLFKDKKLVEYLKESSFDAVFLDPFDNCGLIVAKYFSLPSVVFARGILCHYLEEGAQCPAPLSYVPRILLGFSDAMTFKERVRNHIMHLEEHLLCHRFFKNALEIASEILQTPVTEYDLYSHTSIWLLRTDFVLDYPKPVMPNMIFIGGINCHQGKPLPMEFEAYINASGEHGIVVFSLGSMVSEIPEKKAMAIADALGKIPQTVLWRYTGTRPSNLANNTILVKWLPQNDLLGHPMTRAFITHAGSHGVYESICNGVPMVMMPLFGDQMDNAKRMETKGAGVTLNVLEMTSEDLENALKAVINDKSYKENIMRLSSLHKDRPVEPLDLAVFWVEFVMRHKGAPHLRPAAHDLTWYQYHSLDVIGFLLAVVLTVAFITFKCCAYGYRKCLGKKGRVKKAHKSKTH"}, "B4": {"name": "UDP-glucuronosyltransferase 1A10 (Homo sapiens) (protein)", "chain": "MARAGWTSPVPLCVCLLLTCGFAEAGKLLVVPMDGSHWFTMQSVVEKLILRGHEVVVVMPEVSWQLERSLNCTVKTYSTSYTLEDQNREFMVFAHAQWKAQAQSIFSLLMSSSSGFLDLFFSHCRSLFNDRKLVEYLKESSFDAVFLDPFDTCGLIVAKYFSLPSVVFTRGIFCHHLEEGAQCPAPLSYVPNDLLGFSDAMTFKERVWNHIVHLEDHLFCQYLFRNALEIASEILQTPVTAYDLYSHTSIWLLRTDFVLDYPKPVMPNMIFIGGINCHQGKPLPMEFEAYINASGEHGIVVFSLGSMVSEIPEKKAMAIADALGKIPQTVLWRYTGTRPSNLANNTILVKWLPQNDLLGHPMTRAFITHAGSHGVYESICNGVPMVMMPLFGDQMDNAKRMETKGAGVTLNVLEMTSEDLENALKAVINDKSYKENIMRLSSLHKDRPVEPLDLAVFWVEFVMRHKGAPHLRPAAHDLTWYQYHSLDVIGFLLAVVLTVAFITFKCCAYGYRKCLGKKGRVKKAHKSKTH"}}, "type_in_all_cases": "ADME", "key": {"[1]": {"test_system": "CCN(CC)CCNc1ccc2ncn3c4ccc(O)cc4c(=O)c1c23", "assay": "(§1) Activity of human recombinant UGT1A10 V92A mutant expressed in baculovirus-infected Sf9 cells assessed as enzyme-mediated glucuronidation after 60 mins by Michaelis-Menten equation in presence of 3 mM UDP-GlcUA", "method_in_brief": "(§2)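 Membrane fractions (5 μg) holding wild-type or point-mutant UGT1A10 incubated with increasing substrate concentrations and 3 mM UDP-GlcUA, 60 min, 37°C; products by HPLC. Kinetic constants from curve fits of three determinations; Km in μM, Vmax in nmol/mg protein/min.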"}, "[2]": {"test_system": "CN(C)CCCNc1ccc2nnn3c4ccc(O)cc4c(=O)c1c23", "assay": "as §1", "method_in_brief": "as §2"}, "[3]": {"test_system": "CCN(CC)CCNc1ccc2ncn3c4ccc(O)cc4c(=O)c1c23", "assay": "(§3) Activity of human recombinant UGT1A10 D396A mutant expressed in baculovirus-infected Sf9 cells assessed as enzyme-mediated glucuronidation after 60 mins by Michaelis-Menten equation in presence of 3 mM UDP-GlcUA", "method_in_brief": "as §2"}, "[4]": {"test_system": "CN(C)CCCNc1ccc2nnn3c4ccc(O)cc4c(=O)c1c23", "assay": "as §3", "method_in_brief": "as §2"}, "[5]": {"substrate": "CCN(CC)CCNc1ccc2ncn3c4ccc(O)cc4c(=O)c1c23", "assay": "(§4) Activity of human recombinant UGT1A1 expressed in baculovirus-infected Sf9 cells assessed as enzyme-mediated glucuronidation after 60 mins by Michaelis-Menten equation in presence of 3 mM UDP-GlcUA", "method_in_brief": "(§5)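 Recombinant UGT membrane protein (5 μg; His-tagged UGT1A levels normalized by anti-His Western blot) or single-donor microsomes (20 μg) incubated with substrate 5–1000 μM and 3 mM UDP-GlcUA in […] pH 7.4, 5 mM MgCl2, 5 mM saccharolactone, 2% DMSO, 60 min, 37°C. Ethanol stop, centrifuged, HPLC-UV. Initial velocities fitted to Michaelis-Menten, Hill or substrate-inhibition models; three determinations.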"}, "[6]": {"substrate": "CN(C)CCCNc1ccc2nnn3c4ccc(O)cc4c(=O)c1c23", "assay": "as §4", "method_in_brief": "as §5"}, "[7]": {"substrate": "CN(C)CCCNc1ccc2nnn3c4ccc(O)cc4c(=O)c1c23", "assay": "Activity of human recombinant UGT1A7 expressed in baculovirus-infected Sf9 cells assessed as enzyme-mediated glucuronidation after 60 mins by Michaelis-Menten equation in presence of 3 mM UDP-GlcUA"}, "[8]": {"substrate": "CCN(CC)CCNc1ccc2ncn3c4ccc(O)cc4c(=O)c1c23", "assay": "(§6) Activity of human recombinant UGT1A9 expressed in baculovirus-infected Sf9 cells assessed as enzyme-mediated glucuronidation after 60 mins by Michaelis-Menten equation in presence of 3 mM UDP-GlcUA", "method_in_brief": "as §5"}, "[9]": {"substrate": "CN(C)CCCNc1ccc2nnn3c4ccc(O)cc4c(=O)c1c23", "assay": "as §6", "method_in_brief": "as §5"}, "[10]": {"substrate": "CCN(CC)CCNc1ccc2ncn3c4ccc(O)cc4c(=O)c1c23", "assay": "(§7) Activity of human recombinant UGT1A10 expressed in baculovirus-infected Sf9 cells assessed as enzyme-mediated glucuronidation after 60 mins by Michaelis-Menten equation in presence of 3 mM UDP-GlcUA", "method_in_brief": "as §5"}, "[11]": {"substrate": "CN(C)CCCNc1ccc2nnn3c4ccc(O)cc4c(=O)c1c23", "assay": "as §7", "method_in_brief": "as §5"}}}
{"molecule": "UDP-glucuronosyltransferase 1A10 (Homo sapiens; V92A)", "values": [{"measurement": "Km", "setting": "[1]", "result": 40.7, "unit": "µM"}, {"measurement": "Vmax", "setting": "[1]", "result": 0.00025, "unit": "µmol/min"}, {"measurement": "Km", "setting": "[2]", "result": 64.7, "unit": "µM"}, {"measurement": "Vmax", "setting": "[2]", "result": 0.00073, "unit": "µmol/min"}]}
{"molecule": "UDP-glucuronosyltransferase 1A10 (Homo sapiens; D396A)", "values": [{"measurement": "Km", "setting": "[3]", "result": 75.4, "unit": "µM"}, {"measurement": "Vmax", "setting": "[3]", "result": 0.00078, "unit": "µmol/min"}, {"measurement": "Km", "setting": "[4]", "result": 47.6, "unit": "µM"}, {"measurement": "Vmax", "setting": "[4]", "result": 0.00199, "unit": "µmol/min"}]}
{"molecule": "B1", "values": [{"measurement": "Km", "setting": "[5]", "result": 28.9, "unit": "µM"}, {"measurement": "Vmax", "setting": "[5]", "result": 0.000115, "unit": "µmol/min"}, {"measurement": "Km", "setting": "[6]", "result": 149, "unit": "µM"}, {"measurement": "Vmax", "setting": "[6]", "result": 0.000262, "unit": "µmol/min"}]}
{"molecule": "B2", "values": [{"measurement": "Km", "setting": "[7]", "result": 29.3, "unit": "µM"}, {"measurement": "Vmax", "setting": "[7]", "result": 0.000306, "unit": "µmol/min"}]}
{"molecule": "B3", "values": [{"measurement": "Km", "setting": "[8]", "result": 63.3, "unit": "µM"}, {"measurement": "Vmax", "setting": "[8]", "result": 0.000206, "unit": "µmol/min"}, {"measurement": "Km", "setting": "[9]", "result": 54.6, "unit": "µM"}, {"measurement": "Vmax", "setting": "[9]", "result": 0.000201, "unit": "µmol/min"}]}
{"molecule": "B4", "values": [{"measurement": "Km", "setting": "[10]", "result": 70.6, "unit": "µM"}, {"measurement": "Vmax", "setting": "[10]", "result": 0.000624, "unit": "µmol/min"}, {"measurement": "Km", "setting": "[11]", "result": 94.1, "unit": "µM"}, {"measurement": "Vmax", "setting": "[11]", "result": 0.00256, "unit": "µmol/min"}]}
